Results of several laboratories.
Each line is one published result; the experiments were not run side by side.
Target: Serine/threonine-protein kinase PknB (pknB, Mycobacterium tuberculosis, UniProt P9WI81)

CNC(=O)[C@@H]1CC[C@@H](n2c(-c3ccc4cnccc4c3)nc3ccc(C(=O)NCc4cccc(C(N)=O)c4)cc32)C1 — remaining binding (binding, competition with immobilised ligand; 1 µM): 96%
C[C@@H](c1ccc(-n2cnc3c(N)ncnc32)cc1)N1CCc2nn(C)c(Cc3ccccc3)c2C1=O — remaining binding (binding, competition with immobilised ligand; 0.1 µM): 96%
CC1=C(C#N)C(c2ccc3c(c2)c(NC(=O)c2ccccc2C)nn3C)C(C#N)=C(C)N1 — remaining binding (cell-free assay, competition with immobilised ligand; 1 µM): 97%
CN(c1nccc(-c2cnn3ncccc23)n1)C1CC1 — remaining binding (binding; 1 µM): 100%
CNC(=O)Nc1ccc2c(c1)[C@@]1(CC2)OC(=O)N(CC(=O)N(Cc2ccc(F)cc2)[C@@H](C)C(F)(F)F)C1=O — remaining binding (cell-free assay, competition with immobilised ligand; 1 µM): 84%
Cc1nn(C)cc1-c1nc2c(N3CCN(Cc4ccc(Cl)cc4)CC3)c(Cl)cnc2[nH]1 — remaining binding (binding, competition with immobilised ligand; 1 µM): 56%
O=C(NCCCC1CCCCC1)c1ccc(CNC(=O)c2cnn(-c3ccccc3)c2C(F)(F)F)cc1 — remaining binding (cell-free assay, competition with immobilised ligand; 0.1 µM): 100%
c1cnn2ncc(-c3ccnc(N4CCC45COC5)n3)c2c1 — remaining binding (binding; 1 µM): 79%
O=C(Nc1cccnn1)N1CCC(=Cc2cccc(Oc3ccc(C(F)(F)F)cn3)c2)CC1 — remaining binding (cell-free assay, competition with immobilised ligand; 1 µM): 95%
COc1ccnn2ncc(-c3ccnc(N(C)C)n3)c12 — remaining binding (binding; 1 µM): 100%
O=C(Nc1c[nH]nc1C(=O)NC1CCNCC1)c1cc(F)cc(F)c1 — remaining binding (binding, competition with immobilised ligand; 1 µM): 100%
CN(C)c1ncc(F)c(-c2cnn3ncccc23)n1 — remaining binding (binding; 1 µM): 87%
Nc1ncc2c(n1)-c1c([nH]c3ccc(C#CC4CC4)cc13)CCCC2 — remaining binding (binding, competition with immobilised ligand; 1 µM): 90%
COc1cnc(Nc2cccc(S(N)(=O)=O)c2)nc1N1CCN(c2ccccc2)C(=O)C1 — remaining binding (binding, competition with immobilised ligand; 1 µM): 86%
N[C@@H]1CCN(c2nccc(-c3cnn4ncccc34)n2)C1 — remaining binding (binding; 1 µM): 100%
